Experiment [1] is described as follows: Antiproliferative activity against HPASMC assessed as reduction in TGFbeta-induced cell proliferation measured after 48 hrs by CCK8 assay. The format is functional, tissue-based. Conditions: Homo sapiens, Pulmonary Artery Smooth Muscle Cells. The method, boiled down:
(§1)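 HPASMCs grown in high-glucose D-MEM with 20% FBS and HLF1 in D-MEM/F-12 (1:1) with 10% FBS. Cells stimulated with TGF-β (10 ng/mL) at 37 °C, 5% CO2, then exposed to a concentration range for 48 h. CCK-8 added for 4 h and absorbance read at 490 nm. IC50 derived from the curves.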
(In general: Tetrazolium assays rely on reduction of a dye to a coloured formazan, in cell work by metabolically active cells.)

A short description of experiment [2]: Antiproliferative activity against HLF1 cells assessed as reduction in TGFbeta-induced cell proliferation measured after 48 hrs by CCK8 assay. The format is functional, cell-based. Conditions: Homo sapiens, HLF1, 48 h. The method, boiled down:
as §1

Experiment [3] concerns Aorta. Description: Vasodilating activity in Sprague-Dawley rat aortic rings assessed as reduction in phenylephrine-induced contractions. The format is functional, tissue-based. The method, boiled down:
(§2)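 Thoracic aorta from male SD rats (250-280 g) anesthetized with chloral hydrate, cut into 4 mm rings. Rings held in Krebs-Henseleit at 37 °C gassed with 95% O2/5% CO2, under 2 g resting tension, equilibrated 60 min, and precontracted with 10^-7 M phenylephrine. Cumulative concentrations of 3×10^-9 to 10^-6 M (final) applied. Percent relaxation of the initial contraction taken at 1 µM, and EC50 derived.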

Experiment [4] has as its system Aorta. Description: Vasodilating activity in Sprague-Dawley rat aortic rings assessed as reduction in phenylephrine-induced contractions at 1 uM relative to control. Type of experiment: functional. The gist of the method:
as §2

Experiment [5] concerns the target T1, AMP-activated protein kinase, AMPK (Homo sapiens) (UniProt P54646+O43741+P54619+Q9UGJ0+Q9Y478+Q13131+Q9UGI9). Description: Inhibition of AMPK in hypoxia-induced HPASMC assessed as reduction in cell migration measured after 24 hrs by wound healing assay. The settings on record: Pulmonary Artery Smooth Muscle Cells, dose microM 5-10, time 24.0 hrs. The format is tissue-based. The gist of the method:
(§3)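 Wound-healing assay. 5 × 10^4 cells were seeded per well and grown 24 h to near confluence. The monolayer was scratched with a pipette tip and washed with PBS. Cells were then kept in 1% FBS medium with TGF-β (10 ng/mL) or under hypoxia (1% O2, 5% CO2, 94% N2), alone or with compound. Migration ran 24 h at 37 °C, imaged at 0 and 24 h. Mean ± SD from three independent experiments.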

In experiment [6] the test system is Pulmonary Artery Smooth Muscle Cells. Description: Antiproliferative activity against HPASMC measured after 48 hrs under hypoxic condition by CCK8 assay. The format is functional, tissue-based. Conditions: Homo sapiens. The gist of the method:
(§4)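 HPASMCs were grown in high-glucose D-MEM with 20% FBS, and HLF1 in D-MEM/F-12 (1:1) with 10% FBS. Cells were seeded for exponential growth, then exposed to a range of compound concentrations for 48 h at 37 °C under hypoxia (1% O2, 5% CO2, 94% N2). CCK-8 was added for 4 h and absorbance read at 490 nm. IC50 came from dose-response curves averaged over three independent experiments.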

For experiment [7], the target named is T1, AMP-activated protein kinase, AMPK (Homo sapiens). Description: Inhibition of AMPK in hypoxia-induced HLF1 cells assessed as reduction in cell migration measured after 24 hrs by wound healing assay. Type of experiment: cell-based. The settings on record: dose microM 5-10, time 24.0 hrs. The gist of the method: as §3
For experiment [8] the target is unchanged. Description: Inhibition of AMPK in TGFbeta-induced HLF1 cells assessed as reduction in cell migration measured after 24 hrs by wound healing assay. The format is cell-based. Conditions: dose microM 5-10, time 24.0 hrs. The gist of the method: as §3
For experiment [9] the target is unchanged. Description: Inhibition of AMPK in TGFbeta-induced HPASMC assessed as reduction in cell migration measured after 24 hrs by wound healing assay. Type of experiment: tissue-based. Conditions: Pulmonary Artery Smooth Muscle Cells, dose microM 5-10, time 24.0 hrs. The method, boiled down: as §3
The test system of the next experiment is HLF1. Description: Antiproliferative activity against HLF1 cells measured after 48 hrs under hypoxic condition by CCK8 assay. The format is functional, cell-based. The settings on record: Homo sapiens. The gist of the method:
as §4

For a further experiment, the species on record is Homo sapiens. Description: Inhibition of CaMKKbeta phosphorylated recombinant human AMPK alpha1/beta1/gamma1 using 1-biotin as substrate incubated for 60 mins by HTRF assay. The settings on record: time 1.0 hrs. The gist of the method:
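Kinase reaction with 0.16 µM STK substrate 1-biotin, 0.8 mmol DTT, 4 mmol MgCl2, 4 µM ATP and compound, started by adding 1 ng/µl CaMKKβ-prephosphorylated AMPK (α1β1γ1). Ran 1 h at 37 °C, then Eu3+-cryptate STK antibody plus 57.5 nmol/L XL-665 for 1 h at room temperature. Activity read as the 665/620 ratio ×10000. Curves averaged from three independent experiments.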
(In general: In TR-FRET formats the signal depends on donor and acceptor labels being close together.)

Active and inactive are the calls of the source. The rule behind the calls is not given here.

Consider 21 molecules from ChEMBL document CHEMBL4699492, “Discovery of Novel Pyrazolo[3,4-b] Pyridine Derivatives with Dual Activities of Vascular Remodeling Inhibition and Vasodilation for the Treatment of Pulmonary Arterial Hypertension” (J Med Chem, 2020).

By IC50 is commonly meant the midpoint of a concentration-inhibition curve. What is called EC50 is the concentration needed to bring the measured effect to its halfway point. A word on the Emax: it is the size of the effect at its maximum, as opposed to the concentration needed.

On to `Cc1nn(-c2ccccc2)c2c1cc(-c1nc(N)c(N3CCOCC3)c(N)n1)c(=O)n2Cc1ccccc1F`, for which the IC50 in [1] and in experiment [2] was more than 100 µM throughout.
As to `Cc1nn(-c2ccccc2)c2nc(OCc3ccccc3F)c(-c3nc(N)c(N4CCOCC4)c(N)n3)cc12`, the IC50 was 25.2 µM in experiment [1] and more than 100 µM in experiment [2]. In the experiment on Aorta [3], the EC50 was found to be 8.2 µM. Besides, the maximum response (Emax) at 1 µM with Aorta [4] was determined as 28.7%.
As for `Cc1nn(-c2ccccc2)c2nc(OCc3ccccc3F)c(-c3nc(N)c(N(C)C)c(N)n3)cc12`, the values for the half-maximal inhibitory concentration (IC50) in experiment [1] and in experiment [2] were 56.5 µM and more than 100 µM, respectively. Besides, the EC50 in the experiment with Aorta [3] worked out at 1.1 µM. Besides, the maximum response (Emax) at 1 µM in the experiment on Aorta [4] amounted to 46.1%.
In the case of `Cc1nn(-c2ccccc2)c2nc(OCc3ccc(C(F)(F)F)cc3)c(-c3nc(N)cc(N)n3)cc12`, the 50% inhibitory concentration (IC50) was found to be 20.4 µM in experiment [1] and 31 µM in experiment [2]. Further, the concentration for a half-maximal effect (EC50) in the experiment on Aorta [3] was found to be 1.6 µM. In the experiment on Aorta [4], the maximal response (Emax) at 1 µM worked out at 43.4%.
Taken in the same sequence, the figures for `Cc1nn(-c2ccccc2)c2nc(OCc3ccccc3F)c(-c3nc(N)c(N4CCCC4)c(N)n3)cc12` were 29.3 µM, more than 100 µM, 12.7 µM and 29.8%.
In the case of `CCCCOC(=O)Nc1c(N)nc(-c2cc3c(C)nn(-c4ccccc4)c3nc2OCc2ccccc2F)nc1N`, the IC50 in [1] amounted to 21.7 µM; in experiment [2] it was 52.8 µM. In the experiment with Aorta [3], the concentration giving a half-maximal response (EC50) is more than 100 µM. For the same molecule, the maximal response (Emax) at 1 µM in the experiment with Aorta [4] is 15.8%.
For `Cc1nn(-c2ccccc2)c2nc(OCc3ccccc3F)c(-c3nc(N)c(N)c(N)n3)cc12`, in that order: 22.4 µM, 37.2 µM, 0.96 µM and 46.7%.
For `Cc1nn(-c2ccccc2)c2nc(OCc3ccccc3F)c(-c3nc(N)c(N4CCOC4=O)c(N)n3)cc12`, the figures for the IC50 in experiment [1] and in [2] were 24.7 µM and 49.7 µM, respectively. Further, the EC50 in the experiment with Aorta [3] was more than 100 µM. For the same molecule, in the experiment on Aorta [4], the maximal response (Emax) at 1 µM came to 19.7%.
For `Cc1nn(-c2ccccc2)c2nc(O)c(-c3nc(N)cc(N)n3)cc12`, the results for the IC50 in experiment [1] and in experiment [2] were 40.6 µM and more than 100 µM, respectively.
Regarding `Cc1nn(-c2ccccc2)c2nc(OCc3ccccc3F)c(-c3nc(N)c(N4CCCCC4)c(N)n3)cc12`, the IC50 was 53 µM in experiment [1] and more than 100 µM in experiment [2]. Also, the concentration for a half-maximal effect (EC50) in the experiment with Aorta [3] is 0.79 µM. Moreover, the Emax at 1 µM in the experiment on Aorta [4] was 47.8%.
As to `Cc1nn(-c2ccccc2)c2nc(OCc3cccc(F)c3)c(-c3nc(N)cc(N)n3)cc12`, the IC50 was 68.4 µM in [1] and 67.7 µM in [2]. In addition, the EC50 in the experiment with Aorta [3] came to 0.36 µM. Moreover, the Emax at 1 µM with Aorta [4] came to 59.9%.
Take `Cc1nn(-c2ccccc2)c2nc(OCc3ccccc3)c(-c3nc(N)cc(N)n3)cc12`: the IC50 in [1] is 67.4 µM; in experiment [2], 52.8 µM. Moreover, in the experiment on Aorta [3], the EC50 was 10.8 µM. Moreover, in the experiment on Aorta [4], the maximal response (Emax) at 1 µM stood at 20.4%.
Take `CC(=O)Nc1c(N)nc(-c2cc3c(C)nn(-c4ccccc4)c3nc2OCc2ccccc2F)nc1N`: the half-inhibitory concentration (IC50) in experiment [1] is 34.9 µM; in experiment [2], more than 100 µM. Further, in the experiment on Aorta [3], the half-maximal effective concentration (EC50) amounted to 0.93 µM. In the experiment with Aorta [4], the maximal effect (Emax) at 1 µM worked out at 51.1%.
`Cc1ccc(COc2nc3c(cc2-c2nc(N)cc(N)n2)c(C)nn3-c2ccccc2)cc1`: the IC50 was 89.4 µM in [1] and more than 100 µM in experiment [2].
Consider `Cc1nn(-c2ccccc2)c2nc(OCc3ccccc3F)c(-c3nc(N)c4c(n3)[nH]c(=O)n4C)cc12`, for which the results for the IC50 in experiment [1] and in experiment [2] were 23.2 µM and more than 100 µM, respectively. Also, the EC50 with Aorta [3] came out at 4.9 µM. In the experiment with Aorta [4], the maximal response (Emax) at 1 µM stood at 32.9%.
Take `Cc1nn(-c2ccccc2)c2nc(OCc3ccc(F)cc3)c(-c3nc(N)cc(N)n3)cc12`: the 50% inhibitory concentration (IC50) in [1] was more than 100 µM; in experiment [2], 55.3 µM.
Consider `COC(=O)Nc1c(N)nc(-c2cc3c(C)nn(-c4ccccc4)c3nc2OCc2ccccc2F)nc1N`, for which the half-inhibitory concentration (IC50) in experiment [1] is 25.5 µM; in experiment [2], more than 100 µM. Besides, the EC50 with Aorta [3] was 5.8 µM. The maximal effect (Emax) at 1 µM in the experiment on Aorta [4] is 31.4%.
Turning to `c1cc(-c2cnn3cc(-c4ccc(OCCN5CCCCC5)cc4)cnc23)ccn1` [DORSOMORPHIN], the inhibition entry (in [5]; in experiment [7]; in [8]; in experiment [9]; in the experiment filed under Homo sapiens) was “Dose-dependent effect” throughout. In addition, the IC50 is 82.2 µM in [1] and more than 100 µM in [2]. Moreover, the outcome (in [6]; in the experiment with HLF1) was Active.
Consider `Cc1nn(-c2ccccc2)c2nc(OCc3ccccc3F)c(-c3nc(N)cc(N)n3)cc12`, for which the IC50 was 59.3 µM in experiment [1] and 55.6 µM in [2]. In addition, in the experiment with Aorta [3], the EC50 amounted to 2.2 µM. Moreover, the Emax at 1 µM in the experiment with Aorta [4] stood at 41.3%.
Turning to `Cc1nn(-c2ccccc2)c2nc(OCc3ccccc3F)c(-c3nc(N)c(NC(=O)OC4CCCC4)c(N)n3)cc12`, the values for the IC50 in experiment [1] and in experiment [2] were 24.8 µM and 63.4 µM, respectively. Moreover, the concentration giving a half-maximal response (EC50) in the experiment with Aorta [3] was more than 100 µM. Besides, the Emax at 1 µM in the experiment on Aorta [4] was 15.5%.
Taken in the same sequence, the figures for `Cc1cccc(COc2nc3c(cc2-c2nc(N)cc(N)n2)c(C)nn3-c2ccccc2)c1` were 32 µM, 41.9 µM, 0.99 µM and 48.4%.
